From ChEMBL document CHEMBL5032493, “Synthesis and Evaluation of PPARδ Agonists That Promote Osteogenesis in a Human Mesenchymal Stem Cell Culture and in a Mouse Model of Human Osteoporosis” (J Med Chem, 2021)
Activity calls are given as the source filed them. The rule behind the calls is not given here.

Key:
[1] = tested on: Mesenchymal stem cells; test: Induction of osteogenesis differentiation in human Mesenchymal stem cells at 1 uM incubated for 21 days by Alizarin Red S staining-based microscopic analysis; assay type: functional, cell-based; settings: time 21.0 day
[2] = tested on: Mesenchymal stem cells; test: Induction of adipogenesis differentiation in human Mesenchymal stem cells at 1 uM incubated for 21 days by […] staining-based microscopic analysis; assay type: functional, cell-based; settings: time 21.0 day
[3] = tested on: Mesenchymal stem cells; test: Induction of adipogenesis differentiation in human Mesenchymal stem cells at 10 uM incubated for 21 days by […] staining-based microscopic analysis; assay type: functional, cell-based; settings: time 21.0 day
[4] = tested on: Mesenchymal stem cells; test: Induction of adipogenesis differentiation in human Mesenchymal stem cells at 20 uM incubated for 21 days by […] staining-based microscopic analysis; assay type: functional, cell-based; settings: time 21.0 day
[5] = tested on: Mesenchymal stem cells; test: Induction of osteogenesis differentiation in human Mesenchymal stem cells at 10 uM incubated for 21 days by Alizarin Red S staining-based microscopic analysis; assay type: functional, cell-based; settings: time 21.0 day
[6] = tested on: Mesenchymal stem cells; test: Induction of osteogenesis differentiation in human Mesenchymal stem cells at 20 uM incubated for 21 days by Alizarin Red S staining-based microscopic analysis; assay type: functional, cell-based; settings: time 21.0 day
[7] = biological target: T1, Peroxisome proliferator-activated receptor alpha (Homo sapiens, UniProt Q07869); test: Agonist activity at human PPARalpha transfected in COS-7 cells assessed luciferase activity measured after 24 hrs by cell based luciferase transactivation assay; settings: read-out: EC50
T1 sequence (Q07869 whole entry): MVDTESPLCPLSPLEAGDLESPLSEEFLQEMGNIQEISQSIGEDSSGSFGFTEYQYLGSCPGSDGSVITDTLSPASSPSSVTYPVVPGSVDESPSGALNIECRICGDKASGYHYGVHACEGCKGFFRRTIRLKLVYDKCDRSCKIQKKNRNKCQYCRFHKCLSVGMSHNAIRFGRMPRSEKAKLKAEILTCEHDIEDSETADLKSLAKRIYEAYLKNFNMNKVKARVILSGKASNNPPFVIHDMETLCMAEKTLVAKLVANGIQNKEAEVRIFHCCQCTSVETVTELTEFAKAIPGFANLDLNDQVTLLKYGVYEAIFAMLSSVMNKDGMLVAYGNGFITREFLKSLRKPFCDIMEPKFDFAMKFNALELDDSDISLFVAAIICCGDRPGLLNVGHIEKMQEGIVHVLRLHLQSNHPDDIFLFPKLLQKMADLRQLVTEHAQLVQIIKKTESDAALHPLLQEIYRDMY
How it was run: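 Transient transfection of COS-7 cells with human PPARα, PPARγ or PPARδ plus luciferase reporter; constitutive Renilla luciferase also read. Three or more independent experiments in triplicate (N ≥ 9).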

[8] = biological target: T2, Peroxisome proliferator-activated receptor delta (Homo sapiens, UniProt Q03181); test: Agonist activity at human PPARdelta transfected in COS-7 cells assessed luciferase activity measured after 24 hrs by cell based luciferase transactivation assay
T2 sequence (Q03181 whole entry): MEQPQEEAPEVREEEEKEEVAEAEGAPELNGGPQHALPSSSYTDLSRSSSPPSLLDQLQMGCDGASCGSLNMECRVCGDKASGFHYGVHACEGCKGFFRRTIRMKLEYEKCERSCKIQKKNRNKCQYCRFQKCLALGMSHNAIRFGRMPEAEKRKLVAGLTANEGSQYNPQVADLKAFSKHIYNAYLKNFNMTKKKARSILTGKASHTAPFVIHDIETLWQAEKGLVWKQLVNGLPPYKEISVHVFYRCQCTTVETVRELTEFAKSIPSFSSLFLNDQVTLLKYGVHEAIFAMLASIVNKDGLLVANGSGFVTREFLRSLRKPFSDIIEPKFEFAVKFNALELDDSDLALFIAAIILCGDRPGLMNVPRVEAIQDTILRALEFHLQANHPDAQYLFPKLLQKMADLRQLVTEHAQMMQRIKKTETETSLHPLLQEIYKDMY

[9] = biological target: T3, Peroxisome proliferator-activated receptor alpha (Homo sapiens) (UniProt Q07869); test: Agonist activity at human PPARalpha transfected in COS-7 cells assessed maximum luciferase activity measured after 24 hrs by cell based luciferase transactivation assay relative to gemfibrozil; settings: filed as agonist
T3 sequence (whole entry): T1 sequence (Q07869 whole entry)
How it was run: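 Transient transfection of COS-7 cells with human PPARα, PPARγ or PPARδ plus luciferase reporter; constitutive Renilla luciferase also read. […] Three or more independent experiments in triplicate (N ≥ 9).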

[10] = biological target: T4, Peroxisome proliferator-activated receptor gamma (Homo sapiens, UniProt P37231); test: Agonist activity at human PPARgamma transfected in COS-7 cells assessed luciferase activity measured after 24 hrs by cell based luciferase transactivation assay; settings: read-out: EC50
T4 sequence (P37231 whole entry): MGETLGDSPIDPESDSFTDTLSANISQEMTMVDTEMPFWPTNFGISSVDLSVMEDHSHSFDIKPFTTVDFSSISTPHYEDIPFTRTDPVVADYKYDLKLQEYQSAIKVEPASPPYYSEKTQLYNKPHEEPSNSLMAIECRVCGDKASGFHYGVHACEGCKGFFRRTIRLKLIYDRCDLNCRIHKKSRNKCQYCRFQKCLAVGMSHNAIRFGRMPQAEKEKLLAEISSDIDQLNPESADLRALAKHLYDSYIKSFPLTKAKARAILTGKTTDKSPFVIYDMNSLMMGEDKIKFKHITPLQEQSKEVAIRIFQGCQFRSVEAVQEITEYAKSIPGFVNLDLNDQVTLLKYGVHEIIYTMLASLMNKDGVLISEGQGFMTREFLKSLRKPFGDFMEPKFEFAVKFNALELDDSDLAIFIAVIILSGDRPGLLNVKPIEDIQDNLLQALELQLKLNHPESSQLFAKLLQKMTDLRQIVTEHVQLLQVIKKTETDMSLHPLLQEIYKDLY

EC50 [7] | EC50 [8] | Emax [9] | EC50 [10] | SMILES | Activity [1] | Activity [2] | Activity [3] | Activity [4] | Activity [5] | Activity [6]
 |  |  |  | Cc1nc(-c2ccc(C(F)(F)F)c(F)c2)sc1CNc1ccc(/C=C/C(=O)O)cc1 | Active | inactive | Active | Active | inactive | inactive
 |  |  |  | Cc1nc(-c2ccccc2)sc1CNc1ccc(/C=C/C(=O)O)cc1 | Active | Active | Active |  | inactive | 
 |  |  |  | Cc1sc(-c2ccc(C(F)(F)F)cc2)nc1CN(C)c1ccc(/C=C/C(=O)O)cc1 | Active | inactive | inactive | inactive | Active | inactive
 |  |  |  | Cc1nc(-c2cccc(C(F)(F)F)c2)sc1COc1ccc(/C=C/C(=O)O)cc1 | Active | Active |  |  |  | 
 |  |  |  | Cc1nc(-c2cccc(C(F)(F)F)c2)sc1CN(C)c1ccc(/C=C/C(=O)O)cc1 | Active | inactive | Active | Active | inactive | inactive
 |  |  |  | Cc1nn(-c2ccc(C(F)(F)F)cc2)nc1CN(C)c1ccc(/C=C/C(=O)O)cc1 | Active | inactive | inactive | inactive | Active | Active
 |  |  |  | Cc1nc(-c2cccc(C(F)(F)F)c2)sc1CSc1ccc(/C=C/C(=O)O)cc1 | Active | inactive | Active | Active | inactive | inactive
 |  |  |  | Cc1nc(-c2cccc(C(F)(F)F)c2)sc1CNc1ccc(/C=C/C(=O)O)cc1 | inactive | Active | Active | Active | inactive | inactive
 |  |  |  | Cc1nc(-c2ccc(C(F)(F)F)c(F)c2)sc1CN(C(=O)OC(C)(C)C)c1ccc(/C=C/C(=O)O)cc1 | Active | inactive | Active | Active | inactive | inactive
 |  |  |  | Cc1nc(-c2ccc(C(F)(F)F)c(F)c2)sc1CN(C)c1ccc(/C=C/C(=O)O)cc1 | Active | inactive | inactive | Active | inactive | inactive
 |  |  |  | Cc1nc(-c2ccccc2)sc1CN(C)c1ccc(/C=C/C(=O)O)cc1 | Active | inactive | Active | Active | inactive | inactive
 |  |  |  | COC(=O)/C=C/c1ccc(OCc2sc(-c3cccc(C(F)(F)F)c3)nc2C)cc1 | inactive | Active |  |  |  | 
6.01 µM | 1.22 µM | 377% |  | Cc1nc(-c2ccc(C(F)(F)F)cc2)sc1CNc1ccc(/C=C/C(=O)O)cc1 | Active | inactive | Active | Active | Active | Active
 |  |  |  | CCc1cc(N(C)Cc2sc(-c3ccc(C(F)(F)F)cc3)nc2C)ccc1/C=C/C(=O)O | Active | Active | Active | Active | Active | Active
 |  |  |  | COC(=O)/C=C/c1ccc(OCc2sc(-c3ccc(C(F)(F)F)cc3)nc2C)cc1 | inactive | Active |  |  |  | 
 |  |  |  | Cc1nc(-c2ccc(C(F)(F)F)cc2)sc1CN(Cc1sc(-c2ccc(C(F)(F)F)cc2)nc1C)c1ccc(/C=C/C(=O)O)cc1 | Active | inactive | inactive |  | inactive | 
 |  |  |  | Cc1cc(/C=C/C(=O)O)ccc1N(C)Cc1sc(-c2ccc(C(F)(F)F)cc2)nc1C | Active | inactive | inactive | inactive | Active | Active
11.8 µM |  | 110% |  | Cc1ccc(C)c(OCCCC(C)(C)C(=O)O)c1 [GEMFIBROZIL] |  |  |  |  |  | 
 |  |  |  | Cc1nc(-c2ccccc2)sc1CSc1ccc(/C=C/C(=O)O)cc1 | Active | Active | Active |  | inactive | 
17.7 µM | 0.535 µM | 338% | 17 µM | Cc1nc(-c2ccc(C(F)(F)F)cc2)sc1CSc1ccc(/C=C/C(=O)O)cc1 | Active | inactive | inactive |  | Active | 
 |  |  |  | Cc1nc(-c2ccccc2)sc1COc1ccc(/C=C/C(=O)O)cc1 | inactive | Active | Active |  | inactive | 
 |  |  |  | CCN(Cc1sc(-c2ccc(C(F)(F)F)cc2)nc1C)c1ccc(/C=C/C(=O)O)cc1 | Active | Active | Active | Active | Active | Active
 |  |  |  | Cc1nc(-c2ccc(C(F)(F)F)cc2)sc1CN(c1ccc(/C=C/C(=O)O)cc1)C(C)C | Active | inactive | inactive | inactive | Active | Active
 |  |  |  | Cc1nn(-c2ccc(C(F)(F)F)cc2)nc1CNc1ccc(/C=C/C(=O)O)cc1 | Active | Active | Active | Active | Active | Active
 |  |  |  | Cc1nc(-c2ccc(C(F)(F)F)cc2)sc1CN(C)c1ccc(/C=C/C(=O)O)c(C(C)C)c1 | Active | inactive | inactive | inactive | Active | Active
 |  |  |  | CCCN(Cc1sc(-c2ccc(C(F)(F)F)cc2)nc1C)c1ccc(/C=C/C(=O)O)cc1 | Active | inactive | Active | Active | Active | inactive
 |  | > 120% |  | CN(CCOc1ccc(CC2SC(=O)NC2=O)cc1)c1ccccn1 (stereo not given) |  | Active | Active |  |  | 
